Experiment [1] has as its system MCF7. The experiment is described as follows: Antiproliferative activity against human MCF7 cells by MTT assay. The class given is functional, cell-based. In a few lines:
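Cells plated at 8 × 10^3/well (MDA-MB-231) or 10^4/well (MCF7) in 96-well plates. Compounds fed in media with 5% FBS (MDA-MB-231) or 1% FBS (MCF7). MTT read-out of viable cells.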
On the technique in general: Tetrazolium assays rely on reduction of a dye to a coloured formazan, in cell work by metabolically active cells.

The subject of a further experiment is DU-145. In words: Growth inhibition of human DU145 cells assessed as cell growth at 10 uM after 48 hrs by sulforhodamine B assay. The class given is functional. To be noted: DU-145, 48 h, read-out: Activity. In a few lines: (§1)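 NCI-60 single-dose screen at 10 µM: cells in RPMI 1640 with 5% FBS, preincubated 24 h, then exposed 48 h at 37 °C. TCA fixation (16% final for suspension cells), SRB staining, absorbance 515 nm. Percent growth relative to time-zero and untreated control plates; negative values indicate cell kill.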
A general note: The SRB assay estimates cell density from bound dye.

The test system of another experiment is SN12C. In words: Growth inhibition of human SN12C cells assessed as cell growth at 10 uM after 48 hrs by sulforhodamine B assay. It counts as functional. To be noted: read-out: Activity. In a few lines: (§2)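 Single-dose NCI-60 test at 10 µM. Cells were grown in RPMI 1640 with 5% FBS and 2 mM L-glutamine, preincubated 24 h, with T0 plates TCA-fixed. Exposure was 48 h at 37 °C, 5% CO2. Cells were fixed with cold TCA (final 10%, 4 °C, 60 min), stained with SRB and read at 515 nm. Percent growth was taken relative to T0 and untreated control; negative values denote cell kill.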

A short description of experiment [2]: Antiproliferative activity against mouse +SA cells by MTT assay. The class given is functional, cell-based. The note with it: +SA cell. In a few lines:
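Mouse +SA mammary epithelial cells in serum-free DMEM/F12 with BSA, transferrin, insulin and EGF. Compounds from DMSO stock conjugated to BSA (overnight, 37 °C); 0–40 µM, final DMSO <0.1%. MTT 0.42 mg/mL for 4 h at 37 °C, isopropanol solubilization, OD 570 nm. Cell number from a standard curve; IC50 by non-linear regression.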

For the next experiment, the system named is MDA-MB-468. In words: Growth inhibition of human MDA-MB-468 cells assessed as cell growth at 10 uM after 48 hrs by sulforhodamine B assay. The class given is functional. To be noted: MDA-MB-468, 48 h, read-out: Activity. In a few lines: (§3)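 Single-dose NCI-60 screen: adherent cells in RPMI 1640 with 5% FBS were exposed to 10 µM for 48 h at 37 °C after a 24 h preincubation. They were fixed in situ with cold TCA (10% final), stained with 0.4% SRB in 1% acetic acid, solubilized in 10 mM Tris base, and read at 515 nm. Percent growth was taken relative to time-zero and control plates.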

A further experiment relates to OVCAR-5. The experiment is described as follows: Growth inhibition of human OVCAR5 cells assessed as cell growth at 10 uM after 48 hrs by sulforhodamine B assay. The class given is functional. To be noted: OVCAR-5, 48 h, read-out: Activity. In short, it runs like this: as §3
Another experiment has as its system NCI-H226. In words: Growth inhibition of human NCI-H226 cells assessed as cell growth at 10 uM after 48 hrs by sulforhodamine B assay. The class given is functional. To be noted: NCI-H226, 48 h, read-out: Activity. In a few lines:
as §3

A further experiment relates to IGROV-1. In words: Growth inhibition of human IGROV1 cells assessed as cell growth at 10 uM after 48 hrs by sulforhodamine B assay. The class given is functional. The note with it: IGROV-1, 48 h, read-out: Activity. In a few lines: as §1
For experiment [3], the system named is MCF7. In words: Growth inhibition of human MCF7 cells assessed as cell growth at 10 uM after 48 hrs by sulforhodamine B assay. The class given is functional. The note with it: MCF7, 48 h, read-out: Activity. In short, it runs like this:
as §3

Experiment [4] can be described thus: Growth inhibition of human EKVX cells assessed as cell growth at 10 uM after 48 hrs by sulforhodamine B assay. It counts as functional. To be noted: read-out: Activity. In a few lines:
as §1

For a further experiment, the system named is HT-29. In words: Growth inhibition of human HT-29 cells assessed as cell growth at 10 uM after 48 hrs by sulforhodamine B assay. It counts as functional. The note with it: HT-29, 48 h, read-out: Activity. In short, it runs like this:
as §1

The test system of the next experiment is HOP-92. In words: Growth inhibition of human HOP92 cells assessed as cell growth at 10 uM after 48 hrs by sulforhodamine B assay. The class given is functional. The note with it: HOP-92, 48 h, read-out: Activity. In short, it runs like this:
as §1

In a further experiment the test system is UACC-257. The experiment is described as follows: Growth inhibition of human UACC257 cells assessed as cell growth at 10 uM after 48 hrs by sulforhodamine B assay. The class given is functional. To be noted: UACC-257, 48 h, read-out: Activity. In short, it runs like this: as §2
For another experiment, the system named is SF-295. In words: Growth inhibition of human SF295 cells assessed as cell growth at 10 uM after 48 hrs by sulforhodamine B assay. It counts as functional. The note with it: SF-295, 48 h, read-out: Activity. In a few lines: as §3

A value given as a limit tells only on which side of the number the result lay.

As to `COc1ccc(CCN2COc3c(C)c(C)c4c(c3C2)CC[C@@](C)(CC/C=C(\C)CC/C=C(\C)CCC=C(C)C)O4)cc1OC`, the IC50 (usually the midpoint of a concentration-inhibition curve) was greater than 20 µM with MCF7 [1] and 1.8 µM in [2]. Also, the growth at 10 µM came out at 111% with DU-145; 87.3% in the experiment on SN12C; 95.1% in the experiment on MDA-MB-468; 101% with OVCAR-5; 97% in the experiment with NCI-H226; 87.4% in the experiment on IGROV-1. Besides, the growth at 10 µM in the experiment with MCF7 [3] is 77.5%; in experiment [4] it was 94.1%; in the experiment with HT-29 it was 91.7%; with HOP-92, 106%; with UACC-257 it was 105%; with SF-295 it was 108%.

For `CC(C)=CCC/C(C)=C/CC/C(C)=C/CC[C@]1(C)CCc2c3c(c(C)c(C)c2O1)OCN(CCCCCCCCCCO)C3`, the 50% inhibitory concentration (IC50) in the experiment with MCF7 [1] stood at 19.4 µM; in experiment [2] it was 4.4 µM. Also, the growth at 10 µM was determined as 67% in the experiment with DU-145; 99.4% in the experiment with SN12C; 91.9% in the experiment on MDA-MB-468; 106% with OVCAR-5; 92.6% with NCI-H226; 102% in the experiment with IGROV-1. Besides, the growth at 10 µM came out at 93.4% with MCF7 [3]; 102% in experiment [4]; 90% in the experiment on HT-29; 93.7% in the experiment with HOP-92; 102% in the experiment on UACC-257; 111% in the experiment on SF-295.

In the case of `CC(C)=CCC/C(C)=C/CC/C(C)=C/CC[C@]1(C)CCc2c3c(c(C)c(C)c2O1)OCN(CCc1ccc(O)cc1)C3`, the IC50 was determined as 10.6 µM with MCF7 [1] and 1.5 µM in experiment [2]. In addition, the growth at 10 µM was 107% in the experiment with DU-145; 85.4% in the experiment on SN12C; 88.8% with MDA-MB-468; 111% in the experiment with OVCAR-5; 111% in the experiment on NCI-H226; 67.7% with IGROV-1. Also, the growth at 10 µM in the experiment with MCF7 [3] was 16.9%; in [4], 93.9%; in the experiment with HT-29, 84.5%; with HOP-92 it was 87.9%; in the experiment on UACC-257 it was 93.6%; with SF-295 it was 100%.

In turn, `CC(C)=CCC/C(C)=C/CC/C(C)=C/CC[C@]1(C)CCc2cc(O)c(C)c(C)c2O1` [GAMMA-TOCOTRIENOL] showed an IC50 in the experiment with MCF7 [1] of 7.1 µM. Moreover, the growth at 10 µM in the experiment with DU-145 stood at 99.7%; in the experiment on SN12C, 96%; in the experiment with MDA-MB-468, 108%; with OVCAR-5 it was 114%; in the experiment on NCI-H226 it was 90.8%; in the experiment with IGROV-1, 96.3%. Also, the growth at 10 µM worked out at 84.1% in the experiment with MCF7 [3]; 110% in experiment [4]; 96.1% in the experiment on HT-29; 92% in the experiment with HOP-92; 123% in the experiment on UACC-257; 105% in the experiment on SF-295.

`CC(C)=CCC/C(C)=C/CC/C(C)=C/CC[C@]1(C)CCc2c3c(cc(C)c2O1)OCN(CCCCCCCCCCCCO)C3`: the results for the IC50 (in the experiment with MCF7 [1]; in experiment [2]) were greater than 20 µM and 2 µM, respectively. Also, the growth at 10 µM in the experiment with DU-145 is 85.4%; in the experiment on SN12C it was 71.8%; in the experiment with MDA-MB-468, 77.4%; in the experiment with OVCAR-5 it was 102%; with NCI-H226 it was 80.6%; with IGROV-1, 72.5%. The growth at 10 µM worked out at 26.3% in the experiment with MCF7 [3]; 77.6% in experiment [4]; 49.5% with HT-29; 64.3% in the experiment with UACC-257; 93.3% in the experiment on SF-295.

As to `COc1ccc(CCNCc2c(O)c(C)c(C)c3c2CC[C@@](C)(CC/C=C(\C)CC/C=C(\C)CCC=C(C)C)O3)cc1OC`, the growth at 10 µM was found to be 110% with DU-145; 74% in the experiment with SN12C; 59.1% with MDA-MB-468; 104% with OVCAR-5; 106% with NCI-H226; 71.5% with IGROV-1. Also, the growth at 10 µM was 29.3% in the experiment with MCF7 [3]; 99.3% in [4]; 45.8% in the experiment on HT-29; 104% in the experiment with HOP-92; 107% in the experiment with UACC-257; 102% in the experiment with SF-295. The same molecule returned an IC50 in experiment [2] of 1.7 µM.

Regarding `CC(C)=CCC/C(C)=C/CC/C(C)=C/CC[C@]1(C)CCc2c3c(cc(C)c2O1)OCN(CCCCCCCCCCO)C3`, the IC50 in the experiment on MCF7 [1] came to 4.6 µM; in [2], 3.6 µM. The growth at 10 µM stood at 100% in the experiment on DU-145; 92.7% in the experiment on SN12C; 83.8% with MDA-MB-468; 105% in the experiment with OVCAR-5; 89.8% with NCI-H226; 80.1% with IGROV-1. In addition, the growth at 10 µM in the experiment with MCF7 [3] was determined as 59.2%; in experiment [4] it was 87.1%; in the experiment on HT-29, 48.3%; in the experiment with UACC-257 it was 81.4%; with SF-295, 114%.

Take `CC(C)=CCC/C(C)=C/CC/C(C)=C/CC[C@]1(C)CCc2c3c(c(C)c(C)c2O1)OCN(CCCCCCCCCCCCO)C3`: the IC50 in the experiment on MCF7 [1] is greater than 20 µM; in experiment [2], greater than 5 µM. Further, the growth at 10 µM with DU-145 is 109%; with SN12C it was 97.4%; with MDA-MB-468, 106%; in the experiment with OVCAR-5, 114%; in the experiment with NCI-H226, 93.3%; in the experiment on IGROV-1, 102%. Moreover, the growth at 10 µM with MCF7 [3] worked out at 100%; in experiment [4], 105%; in the experiment on HT-29 it was 84.4%; with HOP-92, 107%; in the experiment on UACC-257, 104%; in the experiment with SF-295, 93.5%.

On to `CC(C)=CCC/C(C)=C/CC/C(C)=C/CC[C@]1(C)CCc2c(CNCCc3ccc(O)cc3)c(O)c(C)c(C)c2O1`, for which the growth at 10 µM in the experiment on DU-145 was 111%; in the experiment on SN12C, 95.1%; in the experiment with MDA-MB-468, 104%; in the experiment with OVCAR-5, 113%; in the experiment with NCI-H226, 105%; in the experiment with IGROV-1, 78.5%. The growth at 10 µM with MCF7 [3] stood at 36.9%; in experiment [4], 99.8%; with HT-29, 95.5%; in the experiment on HOP-92, 94.6%; in the experiment on UACC-257 it was 102%; in the experiment on SF-295, 105%. The molecule also returned an IC50 in experiment [2] of 2.3 µM.

(Values after ChEMBL document CHEMBL2380254, “Optimization of tocotrienols as antiproliferative and antimigratory leads” (Eur J Med Chem, 2013).)
